Activity calls are given as the source filed them. No cut-off for these calls is given here.
Assays:
[1] = Inhibition of tubulin polymerization
Summary of the method: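 Turbidimetric assembly assay. Tubulin 1.0 mg/mL (10 μM) preincubated 15 min at 30 °C with varying drug concentrations, without GTP. Samples then chilled, 0.4 mM GTP added, and turbidity followed for 20 min at 30 °C after a temperature jump from 0 °C.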

HL-60 = assay: Cytotoxicity against human HL60 cells by MTT assay; assay type: functional, cell-based
Summary of the method: (§1)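 After compound treatment, cells washed once with PBS and incubated 2 h with MTT. Formazan dissolved in DMSO, absorbance read at 570 nm.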

HCT-116 = assay: Cytotoxicity against human HCT116 cells by MTT assay; assay type: functional, cell-based; summary of the method: as §1
A549 = assay: Cytotoxicity against human A549 cells by SRB assay; assay type: functional, cell-based
Summary of the method: (§2)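 Cells exposed to compound or DMSO for the stated periods, fixed with 10% TCA, then stained with 0.4% (w/v) SRB in 1% acetic acid. Unbound dye removed with 1% acetic acid, bound dye dissolved in 10 mM Trizma base, absorbance read at 515 nm.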

[2] = Cytotoxicity against human Hep3B cells by MTT assay; assay type: functional, cell-based, Hep 3B2; summary of the method: as §1
KB = assay: Cytotoxicity against human KB cells by SRB assay; assay type: functional, cell-based; summary of the method: as §2
[3] = Cytotoxicity against human KBVIN cells by SRB assay; assay type: functional, cell-based; summary of the method: as §2
DU-145 = assay: Cytotoxicity against human DU145 cells by SRB assay; assay type: functional, cell-based; summary of the method: as §2
[4] = Displacement of [3H]colchicine from tubulin at 1 uM […]
Summary of the method: (§3)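 Tubulin (1.0 μM) incubated 10 min at 37 °C with 5.0 μM [3H]colchicine and inhibitor at 1.0 or 5.0 μM. At this time roughly 40–60% of maximal colchicine binding has occurred. Inhibition of radiolabel binding measured.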

[5] = Displacement of [3H]colchicine from tubulin at 5 uM by turbidimetry; summary of the method: as §3
OVCAR-3 [6] = assay: Antitumor activity against human OVCAR-3 cells xenografted in nude mouse dosed as ip once weekly for three courses; assay type: functional
OVCAR-3 [7] = assay: Antitumor activity against human OVCAR-3 cells xenografted in nude mouse assessed as life span extension at 200 mg/kg, ip once weekly for three courses; assay type: functional; conditions: route intraperitoneal
OVCAR-3 [8] = assay: Antitumor activity against human OVCAR-3 cells xenografted in nude mouse assessed as life span extension at 134 mg/kg, ip once weekly for three courses; assay type: functional; conditions: route intraperitoneal
OVCAR-3 [9] = assay: Antitumor activity against human OVCAR-3 cells xenografted in nude mouse assessed as life span extension at 79 mg/kg, ip once weekly for three courses; assay type: functional; conditions: route intraperitoneal
HCC 2998 = assay: Cytotoxicity against human HCC2998 cells; assay type: functional, cell-based
KM12 = assay: Cytotoxicity against human KM12 cells; assay type: functional, cell-based
SF-539 = assay: Cytotoxicity against human SF539 cells; assay type: functional, cell-based
SNB-75 = assay: Cytotoxicity against human SNB75 cells; assay type: functional, cell-based
SK-MEL-5 = assay: Cytotoxicity against human SK-MEL-5 cells; assay type: functional, cell-based
IGROV-1 = assay: Cytotoxicity against human IGROV1 cells; assay type: functional, cell-based
OVCAR-3 [10] = assay: Cytotoxicity against human OVCAR-3 cells; assay type: functional, cell-based

| SMILES | IC50 [1] | IC50 (HL-60) | IC50 (HCT-116) | IC50 (A549) | IC50 [2] | IC50 (KB) | IC50 [3] | IC50 (DU-145) | further results |
| --- | --- | --- | --- | --- | --- | --- | --- | --- | --- |
| O=c1cc(-c2cc3ccccc3o2)[nH]c2cc3c(cc12)OCO3 | > 4 µM | > 1 µM | > 1 µM | > 1 µM | > 1 µM | > 1 µM | > 1 µM | > 1 µM |  |
| COc1ccc(/C=C\c2cc(OC)c(OC)c(OC)c2)cc1O |  |  |  |  |  |  |  |  | Activity [4]: 91% |
| Cc1cnc2nc(-c3csc4ccccc34)cc(O)c2c1 | 0.37 µM |  |  |  |  |  |  |  |  |
| O=c1cc(-c2cccc3ccccc23)[nH]c2cc3c(cc12)OCO3 | 0.64 µM | 0.07 µM | 0.07 µM | 0.13 µM | 0.07 µM | 0.13 µM | 0.19 µM | 0.13 µM | Activity [4]: 33%; Activity [5]: 67% |
| O=c1cc(-c2ccccc2F)[nH]c2cc3c(cc12)OCO3 |  |  |  |  |  |  |  |  | MTD (OVCAR-3 [6]): >200 mg/kg; Activity (OVCAR-3 [7]): 124%; Activity (OVCAR-3 [8]): 133%; Activity (OVCAR-3 [9]): 79% |
| O=c1cc(-c2coc3ccccc23)[nH]c2cc3c(cc12)OCO3 | 0.58 µM | 0.03 µM | 0.05 µM | 2.98 µM | 0.09 µM | 1.05 µM | 0.59 µM | 1.87 µM | Activity [4]: 39%; Activity [5]: 51%; Activity (HCC 2998): Active; Activity (KM12): Active; Activity (SF-539): Active; Activity (SNB-75): Active; Activity (SK-MEL-5): Active; Activity (IGROV-1): Active; Activity (OVCAR-3 [10]): Active |
| O=c1cc(-c2csc3ccccc23)[nH]c2cc3c(cc12)OCO3 | 0.76 µM | 0.17 µM | 0.14 µM | > 0.25 µM | 0.06 µM | > 0.25 µM | > 0.25 µM | > 0.25 µM | Activity [4]: 25%; Activity [5]: 61% |
| COc1cccc(-c2cc(O)c3cc(N4CCCC4)ccc3n2)c1 |  |  |  |  |  |  |  |  | MTD (OVCAR-3 [6]): 25 mg/kg |
| O=c1cc(-c2ccc3ccccc3c2)[nH]c2cc3c(cc12)OCO3 | > 40 µM | 0.5 µM | > 1 µM | > 1 µM | > 1 µM | > 1 µM | > 1 µM | > 1 µM |  |
| O=c1cc(-c2cccc3ncccc23)[nH]c2cc3c(cc12)OCO3 | 27 µM | > 10 µM | > 10 µM | > 10 µM | > 10 µM | > 10 µM | > 10 µM | > 10 µM |  |
| O=c1cc(-c2ccc3ccccc3n2)[nH]c2cc3c(cc12)OCO3 | > 40 µM | > 5 µM | > 5 µM | > 5 µM | > 5 µM | > 5 µM | > 5 µM | > 5 µM |  |
| O=c1cc(-c2cc3ccccc3s2)[nH]c2cc3c(cc12)OCO3 |  | > 1 µM | > 1 µM | > 1 µM | > 1 µM | > 1 µM | > 1 µM | > 1 µM |  |
| O=c1cc(-c2cccc3cc4ccccc4cc23)[nH]c2cc3c(cc12)OCO3 | > 40 µM | 0.53 µM | 1.6 µM |  | 2.2 µM |  |  |  |  |
| O=c1cc(-c2cnc3ccccc3c2)[nH]c2cc3c(cc12)OCO3 | > 4 µM | > 0.1 µM | > 0.1 µM | > 0.1 µM | > 0.1 µM | > 0.1 µM | > 0.1 µM | > 0.1 µM |  |
| Cc1c(-c2cccc3ccccc23)c(=O)[nH]c2cc3c(cc12)OCO3 |  | > 10 µM | > 10 µM |  | 4.3 µM |  |  |  |  |
| O=c1cc(-c2ccnc3ccccc23)[nH]c2cc3c(cc12)OCO3 | > 40 µM | > 5 µM | > 5 µM | > 5 µM | > 5 µM | > 5 µM | > 5 µM | > 5 µM |  |
